T cell HTS – modulates CD8 T cell binding to vesicles; 2C CD8+ T cell-vesicle binding, flow cytometry; active compounds read low; response (vesicle binding), % at 7 µM; 0.068% of 330,000 active; AID 2052;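 active = response, share of CD8 T cells binding vesicles, and their 90th percentile fluorescence all below set limits, cut at about 80% in these data, passing the limit was not always enough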;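 also: values below 100% mean blocked vesicle binding to the CD8+ T cells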
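material = purified 2C TCR transgenic mouse naive CD8+ T cells | controls = Unloaded micro-vesicles (low), QL9 vesicles with 0.7% DMSO (high) | detection = cytometric PE anti-B7-1 and Alexa647 anti-CD8 signals after 1% paraformaldehyde fixation | incubation = binding step 1.5 h, 37 °C, antibody labelling 20 min, ice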
Mcl-1 Bim block – disrupts Bim peptide binding to human Mcl-1; Bead-based flow cytometry, Bim peptide-Mcl-1 binding; AID 1009; inhibition, % at 10 µM; 0.1% of 190,000 active; in the data active = inhibition above about 40%
Mcl1-Bid inh – Mcl-1/Bid interaction inhibition; Q07820; TR-FRET Mcl-1/Bid-Dy647 peptide binding, 1536-well; inhibition, % at 21.7 µM; 0.97% of 220,000 active; AID 1021;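 active = compounds that cut the binding signal by more than half at the single screening dose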;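 also: His-tagged Mcl-1 with europium anti-His antibody binding Bid BH3 peptide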
Pemphigus Ab inh – blocks pemphigus antibody binding to human desmoglein-3; P32926; DSG3-coupled beads, scFv-anti-DSG3-GFP binding, flow cytometry; active compounds read low; binding (percent of control), % at 10 µM; 0.48% of 310,000 active;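 active = binding more than 3 SD below its plate's average and above zero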;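 also: hits lower antibody fragment binding to DSG3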
Mcl1 Noxa PPI – Mcl-1/Noxa interaction inhibition. AID 1022. 1.5% of 220,000 active. Q07820. TR-FRET Mcl-1/Noxa peptide binding, 2 h. inhibition, % at 21.7 µM;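 active = compounds that cut the protein-peptide binding signal by more than 50% relative to plate controls in a single-dose test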;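 also: His-tagged Mcl-1 with rhodamine Noxa BH3 peptide and terbium anti-His antibody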
MCL1 BIM primary – disrupts human MCL1 binding to BIM-BH3 peptide; GST-MCL1 / FITC-Bim-BH3 fluorescence polarization; AID 2057; inhibition, % at 10.9 µM; 0.68% of 320,000 active;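 active = inhibition above the mean inhibition of all tested compounds plus 3 SD, set per campaign, cut at about 40% in these data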;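 also: higher means more loss of mP so more displacement of Bim peptide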
A number is an active result; n = inactive; x = not tested or not shown. Only some compounds are listed: those with a hit (about 2.3% of all), similar ones and a draw of the others.

SMILES	T cell HTS	Mcl-1 Bim block	Mcl1-Bid inh	Pemphigus Ab inh	Mcl1 Noxa PPI	MCL1 BIM primary
CCN(CC)S(=O)(=O)c1cccc(-c2n[nH]c(=S)n2C)c1	n	n	n	n	n	n
O=C(COC(=O)c1ccccc1C(=O)N1CCN(c2ccccc2)CC1)Nc1ccc(F)cc1	n	n	n	n	n	49
C[C@@H]1CCCCO[C@@H](CN(C)S(=O)(=O)c2cccs2)[C@@H](C)CN([C@H](C)CO)C(=O)c2cc(NS(=O)(=O)c3ccccc3)ccc2O1	x	x	x	n	x	x
CC(=NO)c1ccc2c(c1)C(=NO)c1ccccc1-2	x	x	x	n	x	x
CC(C)NC(=O)C1CCN(Cc2cccc(OCc3ccccc3)c2)CC1	x	x	x	83	x	x
COC(=O)NNC(=O)C(C)Oc1ccc(Cl)cc1Cl (centres undefined)	n	n	n	n	n	n
O=C(CN1C(=O)/C(=C\c2cccc(F)c2)Oc2ccccc21)N1CCN(c2ccccn2)CC1	n	n	54	n	n	n
CCCN1CCN(c2nc(-c3cccs3)nc3ccccc23)CC1	n	n	n	n	53	n
Cc1ccccc1-c1nnn(Cc2cccc(S(=O)(=O)N3CCOCC3)c2)n1	n	x	x	n	x	n
Oc1ccc(-c2csc(-c3ccccc3)n2)cc1O	n	n	n	n	62	n
O=C(NCC1COc2ccccc2O1)C1CCN(S(=O)(=O)c2ccccc2)CC1 (centres undefined)	n	x	x	x	x	x
CCC(=O)N1c2ccc(S(=O)(=O)N3CCN(c4ccc([N+](=O)[O-])cc4)CC3)cc2CC1C (centres undefined)	n	x	x	n	x	n
CCOC(=O)N1CCC(NC(=O)C2CCN(S(=O)(=O)c3c(C)noc3C)CC2)CC1	n	n	55	n	n	n
CCN(CC)c1ccc(NC(=O)C(C)C)cc1	n	n	n	n	n	n
N#Cc1ccsc1NC(=O)c1ccc(Cl)c([N+](=O)[O-])c1	n	x	n	n	n	n
CCOC(=O)c1c(NC(=O)C2C3C=CC(C3)C2C(=O)O)sc2c1CCC(C)C2 (centres undefined)	n	n	n	n	n	n
CCC1Cc2c(nc(N)c3c(N)nc(N4CCCCC4)c(C#N)c23)O1 (centres undefined)	n	n	n	n	n	n
CCN(CC)CC(=O)NC12CC3CC(CC(C3)C1)C2	n	n	63	n	n	n
CSC(=NCc1cccnc1)NS(=O)(=O)c1cccs1	n	n	71	n	n	n
Cc1ccc(S(=O)(=O)N(C(=N)N)c2nc(N(C)C)nc(N(C)C)n2)cc1	n	x	x	n	x	n
CCCCC1=CC2=C(c3ccco3)C(=O)C(C)(OC(=O)c3ccc(OC)cc3)C(=O)C2=CN1CCOC (centres undefined)	n	x	n	n	n	n
COc1ccc(-c2ccc(-c3nc4c(c(=O)[nH]c(=O)n4Cc4ccccc4)n3C)o2)c([N+](=O)[O-])c1	n	n	n	76	n	n
CCn1c2ccccc2c2cc(NC(=O)CNCc3ccccc3OC)ccc21	n	x	x	n	x	n
O=Cc1c(NC2CCCCC2)c2ccccc2[nH]c1=O	n	x	x	74	x	n
Cc1ccc2c(C)c(C(=O)N3CCCCC3CO)oc2c1C (centres undefined)	n	x	x	x	x	n
SMILES	T cell HTS	Mcl-1 Bim block	Mcl1-Bid inh	Pemphigus Ab inh	Mcl1 Noxa PPI	MCL1 BIM primary
CCOC(=O)C1=C(Cc2ccc(OC)cc2)C(=O)c2ccccc2C1=O	x	n	n	n	n	x
CN(C)CCCNc1oc(-c2ccccc2)nc1C#N	n	n	n	n	53	n
CCOC(=O)C1(CCOc2ccccc2)CCN(Cc2cccc(OC)c2O)CC1	n	x	x	n	x	n
CC1=Nc2cccc3cccc(c23)N1C	n	n	n	x	61	n
CCN1CCCC1CNC(=O)CN(C)S(=O)(=O)c1ccc(Cl)cc1 (centres undefined)	n	x	x	n	x	n
O=C(NC(Cc1ccccc1)C(=O)Oc1ccc2c(C(F)(F)F)cc(=O)oc2c1)OCc1ccccc1 (centres undefined)	n	n	n	n	n	41
Cc1ccc(C(=O)Nc2nc(-c3cc(Cl)sc3Cl)cs2)cc1	n	n	n	x	53	n
CC(=O)c1ccc(-n2nnnc2SCC(=O)Nc2sc(C)c(C)c2C#N)cc1	n	n	57	n	65	n
O=c1c(Cl)c(O)c2cccc3c4ccccc4n1c23	n	n	n	n	65	n
Cc1cccn2c(=O)c(/C=N/O)c(NCc3ccccc3)nc12	n	x	n	x	n	n

Screening results deposited in PubChem BioAssay by several laboratories.
